# CHRM4 PAM = potentiates acetylcholine response at human M4 receptor; P08173; CHO-K1 hM4/Gqi5, Fluo-8 calcium fluorescence, ACh EC20; 0% = ACh EC20, 100% = maximal ACh; activation, % at 3 µM; hit rate 0.4% among 360,000; AID 624126;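 active = activation above its plate's cutoff, the mean activation of sample wells plus 3 SD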
# Target sequence (P08173 whole entry, looked up): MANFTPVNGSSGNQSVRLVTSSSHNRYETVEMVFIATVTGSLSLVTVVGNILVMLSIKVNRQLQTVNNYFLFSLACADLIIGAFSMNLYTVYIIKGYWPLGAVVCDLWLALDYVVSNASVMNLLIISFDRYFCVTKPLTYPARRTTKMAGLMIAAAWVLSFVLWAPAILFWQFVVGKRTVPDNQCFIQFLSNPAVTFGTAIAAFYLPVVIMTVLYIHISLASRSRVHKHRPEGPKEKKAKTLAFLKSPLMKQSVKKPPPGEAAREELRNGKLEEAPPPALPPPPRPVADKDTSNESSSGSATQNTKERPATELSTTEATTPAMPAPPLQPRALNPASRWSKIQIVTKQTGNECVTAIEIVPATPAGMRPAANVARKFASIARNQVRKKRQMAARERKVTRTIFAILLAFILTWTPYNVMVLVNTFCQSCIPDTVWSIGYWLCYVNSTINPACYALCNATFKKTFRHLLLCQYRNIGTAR
# TAAR1 ag = human TAAR1 agonism | Q96RJ0 | CHO RD-HGA16 TAAR1, Fluo-8 calcium fluorescence; vehicle wells 0%, saturating PEA agonist 100% | activation, % at 3 µM | hit rate 0.99% among 360,000;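 active = activation above the mean activation of all test compounds in the run plus 3 SD, cut at about 38% in these data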
#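 Test system: RD-HGA16 (CHO) cells co-expressing Gα16 and hTAAR1 | Doses: Single dose, 3 µM | Schedule: 17-24 h seeding, 75 min 37 °C dye, 30 min RT | Evaluation: % activation from peak over basal fluorescence ratio, DMSO-to-PEA scaled | Technique: Kinetic Fluo-8 calcium fluorescence | Benchmarks: Low control DMSO, high control PEA (EC100)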
# CHRM4 agonist = agonists of human muscarinic M4 receptor (CHRM4); CHO-K1 hM4/Gqi5, Fluo-8 calcium fluorescence; vehicle 0%, full acetylcholine response 100%; activation, % at 3 µM; AID 624127; hit rate 0.14% among 360,000; P08173;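 active = activation above the run mean over all test wells plus 3 SD, cut at about 32% in these data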;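 also: peak over basal fluorescence ratio per well then scaled between controls; 0% = DMSO wells and 100% = acetylcholine at EC100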
# CHRM4 antagonist = antagonists of human muscarinic M4 receptor (CHRM4); P08173; CHO-hM4 cells, ACh EC80, Fluo-8 calcium fluorescence; inhibition, % at 3 µM; hit rate 0.73% among 360,000;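 active = inhibition above its plate's cutoff, the mean inhibition of sample wells plus 3 SD, cut at about 27% in these data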;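 also: 0% = acetylcholine EC80 with DMSO and 100% = DMSO without agonist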
# TAAR1 antagonist = antagonists of human TAAR1; hit rate 1.5% among 360,000; inhibition, % at 3 µM; Q96RJ0; CHO RD-HGA16 TAAR1, Fluo-8 calcium fluorescence, antagonist;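 active = inhibition above a per-plate cutoff, the mean inhibition of test compounds on that plate plus 3 SD, cut at about 49% in these data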;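 also: 0% = DMSO plus EC80 beta-PEA response and 100% = DMSO alone without agonist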
#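 Test system – hTAAR1-expressing CHO RD-HGA16 cells, Gα16-coupled · Also added – β-PEA at EC80 concentration, post-compound challenge · Compound – 3 µM, single point · Incubation – dye loading 75 min at 37 °C, then 30 min room temperature · Measured by – Fluo-8 intracellular calcium dye fluorescence, real-time kinetic reads · Benchmarks – vehicle and agonist controls · Replicates – singlicate, one well per test compound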
# The depositor's hits bear a star; . = not tested or not shown. Hits are enriched below; roughly 3% of the tested compounds scored in any of these assays.
SMILES,CHRM4 PAM,TAAR1 ag,CHRM4 agonist,CHRM4 antagonist,TAAR1 antagonist
O=C(Nc1ccccc1C(=O)N/N=C/c1ccco1)c1ccc(F)cc1,36.0*,8.2,0.9,20.7,-13.1
C(=NOCc1ccccc1)c1ccncc1,-0.8,-0.1,0.2,-4.3,-20.1
O=C(NCc1ccccc1)C(c1ccc(-c2ccccc2)cc1)n1c(=O)c(-c2ccco2)nc2ccccc21 (stereo unspecified),6.1,0.6,2.3,0.0,-23.5
CCN(C(=O)/C=C/c1ccc2c(c1)OCO2)c1ccccc1,23.8*,-2.1,0.8,-12.3,-19.7
CSc1nn(CCC#N)c(=O)[nH]c1=O,.,5.9,.,.,-37.1
CN(C)S(=O)(=O)c1cccc(-c2nn(-c3ccccc3)cc2/C=C(\C#N)c2nc3ccccc3[nH]2)c1,5.0,7.3,0.6,-11.2,40.1
O=C(Nc1ccccc1C(=O)N/N=C/c1ccco1)c1ccccc1,1.1,0.8,1.6,-0.8,18.3
Cc1cccc(N2C(=O)CN=C2Nc2nc(C)cc(C)n2)c1,18.3*,1.6,1.3,-15.1,7.5
CCCCCc1c(-c2ccccc2OC)ncn1CCc1ccccc1OC,-12.6,35.8,13.1,34.2*,51.1*
CC(=O)c1c(N2CCCCC2)nc(=S)n(-c2ccccc2)c1C,-8.7,2.8,1.1,19.4,5.3
CCCS(=O)(=O)n1nc(-c2ccc(OC)cc2)cc1N,-13.7,-0.8,0.6,30.9*,-16.4
O=C(Cc1ccccc1)Nc1nc(-c2ccc(F)c(F)c2)cs1,-25.3,4.9,14.2,3.8,56.3*
Cc1ccc2nc(C(C)(C)C)c(Cc3cccc(Cl)c3)n2c1,-14.7,-1.5,-2.1,26.6*,-15.9
O=C(Cn1nnc(N2CCOCC2)n1)NN=Cc1ccccc1Cl,.,0.4,.,.,4.5
C[C@@H]1CN([C@H](C)CO)S(=O)(=O)c2ccc(Br)cc2O[C@@H]1CN(C)Cc1ccc(-c2ccccc2)cc1,-8.4,0.5,0.3,3.6,-28.2
Cc1c(NC(=S)NC(NC(=O)CC(C)C)C(Cl)(Cl)Cl)c(=O)n(-c2ccccc2)n1C (stereo unspecified),-3.0,1.1,1.2,-2.4,-13.2
COc1ccc(C(=O)NCCNc2nc3ccc(C)cc3cc2C#N)cc1,-6.8,2.6,-0.7,6.7,-13.1
COC(=O)[C@]12C[C@H](CC(=O)NCCC(C)C)C(=O)N(Cc3ccccc3)C1=C[C@H](C(C)C)O[C@@H]2C1CC1,.,-1.0,.,.,-17.4
COc1ccc(-n2ncc3c(Nc4cccc(C)c4)ncnc32)cc1,19.0*,10.6,1.8,-12.6,38.2
Cc1cccc(N2CCN(C(=O)CCn3c(=S)[nH]c4cc5c(cc4c3=O)OCO5)CC2C)c1 (stereo unspecified),30.9*,9.4,6.3,40.0*,35.7
CC(=O)c1c(N2CCCC2)nc(=S)n(-c2ccccc2)c1C,-16.8,1.3,0.9,47.5*,-20.2
O=C(CCN1C(=O)C2CC=CCC2C1=O)Nc1nc(-c2ccc(F)c(F)c2)cs1 (stereo unspecified),-3.1,31.0,24.3,1.1,60.3*
CN1CCCCC(NC(=O)C2CCCCC2)C1=O (stereo unspecified),.,2.0,.,.,-25.6
COc1ccc(CN2CCCC(C(=O)c3ccc(SC)cc3)C2)cc1Cn1cccn1 (stereo unspecified),-50.9,1.2,5.2,37.2*,-1.9
Cc1ccc(-c2nc3sc(C(N)=O)c(N)c3c3c2CCCC3)cc1,-17.6,1.8,-2.2,99.5*,20.5
SMILES,CHRM4 PAM,TAAR1 ag,CHRM4 agonist,CHRM4 antagonist,TAAR1 antagonist
Nc1nc2c(C(=O)N3CCCC3)nnn2c2ccccc12,.,-1.0,.,.,-17.4
O=C(c1ccc(NS(=O)(=O)c2ccccc2)cc1)N1CCN(c2ccccc2)CC1,1.5,5.0,6.4,-0.7,10.6
C[C@H](CCC(=O)OCc1cn(CC(=O)c2ccc(O)cc2)nn1)C1CC[C@H]2[C@@H]3CC[C@@H]4C[C@H](O)CC[C@]4(C)[C@H]3C[C@H](O)[C@]12C (stereo partly specified),-7.7,10.8,10.8,22.3,53.5*
COc1ccc(S(=O)(=O)N2CCC(C(=O)N3CCc4ccccc4C3)CC2)cc1,17.7,23.9,3.7,-2.1,15.9
O=C(O)c1ccc(N/N=C/C=C/c2ccc([N+](=O)[O-])o2)cc1,-21.4,33.1,74.0*,20.2,41.6
COc1ccc(C(=O)NNC(=S)NC(=O)c2ccc(F)cc2)cc1Br,-18.9,51.3*,93.4*,15.2,6.5
Cc1nn(-c2ccccc2)c2c1C(c1ccncc1)C(C#N)=C(N)O2 (stereo unspecified),0.0,-0.1,0.3,-5.7,7.6
CCCCS(=O)(=O)/C=C\C=C/S(=O)(=O)CCCC,3.7,.,3.6,37.2*,.
CCOC(=O)c1[nH]c(CN2CCN(c3ccc(OC)cc3)CC2)c(C(=O)OCC)c1C,-5.3,50.8*,14.1,13.0,7.5
CCc1ccc(OCCCCN(C)Cc2ccccc2)cc1,-15.7,12.7,1.1,29.6*,-12.8
CSCCC(NS(=O)(=O)c1ccc2c(c1)OCCO2)C(=O)N(C)Cc1ccccc1F (stereo unspecified),-10.6,31.1,24.9,18.1,55.2*
COc1ccnc(Oc2ccccc2)c1C(=O)N/C=N/OCc1ccccc1F,-11.9,21.7,19.0,8.9,48.7*
Cc1ccc(C(=O)N2CCC[C@@H]2C(=O)N2CCC[C@@H]2C(=O)NCc2ccccc2)cc1C,.,-0.2,.,.,3.1
O=C(CCn1c(=S)[nH]c2cc3c(cc2c1=O)OCO3)N1CCc2ccccc2C1,.,20.8,.,.,2.1
CC(C)c1ccc(N(C(=O)c2snc(C(N)=O)c2N)C(C(=O)NCC2CCCO2)c2ccc(N(C)C)cc2)cc1 (stereo unspecified),3.7,24.1,8.0,13.4,55.3*
COc1ccc(-n2nc(C(=O)NCC(=O)N3CCN(c4ccccn4)CC3)c3ccccc3c2=O)cc1Cl,-4.0,4.0,1.0,-1.6,17.0
O=C(Nc1ccc(F)cc1)Nc1ccc(NC(=O)c2ccccc2O)cc1,-9.5,41.1*,11.9,11.3,57.6*
CCC(=O)N1c2ccccc2NC2=C(C(=O)CCC2)C1c1ccc(N(C)C)cc1 (stereo unspecified),10.1,0.3,0.8,-8.1,9.7
Cc1ccsc1C(=O)Nc1ccc(OCc2ccccc2)cc1,-5.2,17.2,1.2,18.2,53.7*
O=C(Nc1ccc(Cl)c(Cl)c1)N1CCOCC1,3.9,6.4,2.4,-11.0,6.8
Cc1c(C(=O)NCc2cccnc2)sc2nc(-c3ccccc3)cn12,-2.8,1.6,3.8,0.5,-5.8
C=CCSc1nnc(NC(=O)CN2C(=O)NC3(CCCC3)C2=O)s1,17.7*,0.2,0.4,-16.7,-0.9
CC(CN1c2ccccc2Sc2ccccc21)N(C)C (stereo unspecified),-18.6,2.6,1.1,98.7*,10.4

# High-throughput results from PubChem.
